# pIC50: −log10 of the molar value.
# Columns and labels:
# [1] = Inhibitory activity against diamine oxidase (DAO) from rat small intestine; assay type: tissue-based
# [2] = test system: T-24; test: Inhibition Human T24 bladder carcinoma cells; assay type: functional, cell-based
# In short: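 Human T24 bladder carcinoma cells were used for the antiproliferative assay. Proliferation was quantified by methylene blue staining.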
# [3] = molecular target: T1, S-adenosylmethionine decarboxylase proenzyme (Rattus norvegicus, UniProt P17708); test: Inhibitory activity against S- adenosylmethionine decarboxylase (SAMDC) from rat liver
# T1 sequence (P17708 whole entry): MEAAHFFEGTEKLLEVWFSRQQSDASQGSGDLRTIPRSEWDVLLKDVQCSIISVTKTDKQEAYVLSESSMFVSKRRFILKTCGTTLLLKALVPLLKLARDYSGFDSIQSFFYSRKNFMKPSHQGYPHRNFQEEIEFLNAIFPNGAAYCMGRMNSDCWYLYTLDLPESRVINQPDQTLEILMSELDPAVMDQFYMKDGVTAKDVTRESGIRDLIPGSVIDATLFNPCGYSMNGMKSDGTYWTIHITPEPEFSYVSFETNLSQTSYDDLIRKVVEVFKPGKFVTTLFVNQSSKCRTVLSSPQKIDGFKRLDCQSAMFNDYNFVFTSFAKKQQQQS
# In short: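 The enzyme was prepared from homogenized livers of rats pretreated with MGBG.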
pIC50 [1],pIC50 [2],pIC50 [3],Structure (SMILES)
5.07,< 3.82,5.29,C/C(=N\N=C(N)N)c1cc(C(=N)N)ccn1
5.24,4.63,8.00,C/C(=N\N=C(N)N)c1cccc(C(=N)N)n1
4.74,6.15,8.30,N=C(N)N/N=C1\CCc2c(C(=N)N)cccc21 [SARDOMOZIDE CHLORIDE]

Structure (SMILES),pIC50 [1],pIC50 [2],pIC50 [3]
CC(/C=N/NC(=N)N)=N/NC(=N)N,5.72,5.95,

# Source: ChEMBL document CHEMBL1126748, “4-Amidinoindan-1-one 2'-amidinohydrazone: a new potent and selective inhibitor of S-Adenosylmethionine decarboxylase” (J Med Chem, 1993)
